Published values from different studies.
In brackets after ≈: the same amount, converted by molar mass.

CC(=O)Oc1cccc2c1[nH]c1c(C3=C[C@@]4(OC(C)=O)CC/C=C\CCCCN5CC[C@@H]3[C@]3(C[C@@H]6/C=C\CCCCN6[C@H]34)C5)nccc12 gave an MBC of > 20 µg/mL (Mycobacterium intracellulare; microbial killing).
For COC(=O)c1cc(-c2cccc(NC(=O)Nc3ccc(F)c(F)c3)c2)on1, the MIC was > 64 µg/mL (Mycobacteroides chelonae; microbial growth, broth dilution; ATCC35752; 48 h).
The MIC of O=c1c2ccccc2nc(/C=C/c2ccc3c(c2)OCO3)n1-c1cccc(O)c1 is reported as > 128 µg/mL (Enterococcus faecium; microbial growth, broth dilution; NCTC7171).
Cc1cc(Cc2ccccc2)n(O)c(=O)c1 has an MIC80 of 1.2 µM (≈ 0.258 µg/mL) (Candida albicans; microbial growth; ATCC90028).
The MIC of COC(=O)c1cc(-c2cccc(NC(=S)Nc3ccccc3)c2)on1 is reported as > 64 µg/mL (Mycobacteroides chelonae; microbial growth, broth dilution; ATCC35752; 48 h).
With O=c1c2ccccc2[se]n1-c1ccccc1 the EC50 was 2.97 µM (Trypanosoma brucei; parasite growth; blood stage).
With COC(=O)c1cc(-c2cccc(NC(=O)Nc3ccccc3OC)c2)on1 the MIC was > 64 µg/mL (Mycobacteroides chelonae; microbial growth, broth dilution; ATCC35752; 48 h).
With O=c1c2ccccc2nc(/C=C/c2ccccc2F)n1-c1cccc(O)c1 the MIC was 32 µg/mL (≈ 89.3 µM) (Enterococcus faecium; microbial growth, broth dilution; NCTC7171).
With O=C(O)CSc1ncnc2cc(-c3cc4ccccc4s3)sc12 the inhibition was -36% (Murine coronavirus; viral replication; 1 µM, 10 h).
With Nc1ccc(/C=C/c2nc3ccccc3c(=O)n2-c2cccc(O)c2)cc1 the MIC was > 128 µg/mL (Enterococcus faecium; microbial growth, broth dilution; NCTC7171).
For COC(=O)c1cc(-c2cccc(NC(=S)Nc3ccc(C#N)cc3)c2)on1, the MIC was 64 µg/mL (≈ 169 µM) (Mycobacteroides chelonae; microbial growth, broth dilution; ATCC35752; 48 h).
The MIC of O=c1c2ccccc2nc(/C=C/c2ccc(F)cc2)n1-c1cccc(O)c1 is reported as 128 µg/mL (≈ 357 µM) (Enterococcus faecium; microbial growth, broth dilution; NCTC7171).
With COc1ccc(Cc2cc(C)cc(=O)n2O)cc1 the MIC80 was 2.3 µM (≈ 0.564 µg/mL) (Candida albicans; microbial growth; ATCC90028).
For CCC(=O)N1CCN(c2ccc(-n3c(=O)ccc4cnc5ccc(-c6cnc7ccccc7c6)cc5c43)cc2C(F)(F)F)CC1, the IC50 was 0.41 µM (Plasmodium berghei; parasite growth, luciferase; human; liver stage).
For CCCCCOc1ccc(-c2cc(-c3ccc(C(=O)N[C@H]4C[C@@H](O)[C@@H](O)NC(=O)[C@@H]5[C@@H](O)[C@@H](C)CN5C(=O)[C@H]([C@H](O)CC(N)=O)NC(=O)[C@H]([C@H](O)[C@@H](O)c5ccc(O)c(OS(=O)(=O)O)c5)NC(=O)[C@@H]5C[C@@H](O)CN5C(=O)[C@H]([C@@H](C)O)NC4=O)cc3)no2)cc1, the inhibition was 47% (Candida albicans; biofilm formation; 16 µg/mL).
Cc1ccc(/C=C/c2nc3ccccc3c(=O)n2-c2cccc(O)c2)cc1 has an MIC of > 128 µg/mL (Enterococcus faecium; microbial growth, broth dilution; NCTC7171).
COC(=O)c1cc(-c2cccc(NC(=S)Nc3ccc(C)cc3)c2)on1 gave an MIC of > 64 µg/mL (Mycobacteroides chelonae; microbial growth, broth dilution; ATCC35752; 48 h).
Cc1nc(N)sc1-c1ccnc(Nc2ccc(N3CCOCC3)cc2)n1 gave an IC50 of 0.46 µM (Plasmodium berghei; parasite growth, luciferase; human; liver stage).
The MIC of O=c1c2ccccc2nc(/C=C/c2ccc(F)cc2)n1-c1cccc([N+](=O)[O-])c1 is reported as > 128 µg/mL (Enterococcus faecium; microbial growth, broth dilution; NCTC7171).
COC(=O)c1cc(-c2cccc(NC(=S)Nc3cccc(Br)c3)c2)on1 gave an MIC of > 64 µg/mL (Mycobacteroides chelonae; microbial growth, broth dilution; ATCC35752; 48 h).
